Results from ChEMBL document CHEMBL5223167, “Synthesis of Novel Kidney-Type Glutaminase Allosteric Inhibitors Targeting the Critical Lys-320 Residue” (ACS Med Chem Lett, 2023).
Calls of active or inactive are those of the source. No cut-off for these calls is given here.

What was measured:
[1] = molecular target: Glutamate dehydrogenase 1, mitochondrial (Bos taurus) (UniProt P00366); test: Inhibition of bovine GDH using glutamate as substrate preincubated for 0.5 hrs followed by substrate addition and further incubated for 1 hr in presence of NADP+ by EZMTT reagent based assay
Chain of Glutamate dehydrogenase 1, mitochondrial (Bos taurus) (P00366 whole entry): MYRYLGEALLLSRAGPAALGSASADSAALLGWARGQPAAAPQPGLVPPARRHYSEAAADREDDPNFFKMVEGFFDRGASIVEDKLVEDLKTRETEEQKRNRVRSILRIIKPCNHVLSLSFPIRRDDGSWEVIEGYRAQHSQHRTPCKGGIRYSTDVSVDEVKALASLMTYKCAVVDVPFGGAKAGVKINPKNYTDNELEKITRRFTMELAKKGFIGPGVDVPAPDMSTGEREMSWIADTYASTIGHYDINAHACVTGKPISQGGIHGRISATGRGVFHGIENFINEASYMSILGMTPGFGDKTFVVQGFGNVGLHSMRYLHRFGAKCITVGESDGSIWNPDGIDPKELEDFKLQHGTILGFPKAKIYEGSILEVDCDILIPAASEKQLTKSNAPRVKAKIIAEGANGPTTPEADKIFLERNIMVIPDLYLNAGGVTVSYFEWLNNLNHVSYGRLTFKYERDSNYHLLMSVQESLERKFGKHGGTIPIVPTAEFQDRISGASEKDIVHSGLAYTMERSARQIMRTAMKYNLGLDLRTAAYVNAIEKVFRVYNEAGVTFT

[2] = Stability of compound; type: physicochemical
[3] = system: HCT-116; test: Antiproliferative activity against human HCT-116 cells assessed as growth rate at 1 uM measured after 2 to 24 hrs by EZMTT assay (reference value: 100%); type: functional; conditions: for growth at 1 µM: Homo sapiens, HCT-116, time 2-24 hrs, read-out: Activity
[4] = system: HCT-116; test: Antiproliferative activity against human HCT-116 cells assessed as growth rate at 10 uM measured after 2 to 24 hrs by EZMTT assay (reference value: 100%); type: functional; conditions: for growth at 10 µM: Homo sapiens, HCT-116, time 2-24 hrs, read-out: Activity
[5] = system: HCT-116; test: Antiproliferative activity against human HCT-116 cells assessed as growth rate at 3 uM measured after 2 to 24 hrs by EZMTT assay (reference value: 100%); type: functional; conditions: for growth at 3 µM: Homo sapiens, HCT-116, time 2-24 hrs, read-out: Activity
[6] = molecular target: T1, Glutaminase kidney isoform, mitochondrial (Homo sapiens, UniProt O94925); test: Binding affinity to wild type human KGA assessed as covalent bond formation by measuring dissociation constant by biomolecular interaction assay
T1 sequence (O94925 whole entry): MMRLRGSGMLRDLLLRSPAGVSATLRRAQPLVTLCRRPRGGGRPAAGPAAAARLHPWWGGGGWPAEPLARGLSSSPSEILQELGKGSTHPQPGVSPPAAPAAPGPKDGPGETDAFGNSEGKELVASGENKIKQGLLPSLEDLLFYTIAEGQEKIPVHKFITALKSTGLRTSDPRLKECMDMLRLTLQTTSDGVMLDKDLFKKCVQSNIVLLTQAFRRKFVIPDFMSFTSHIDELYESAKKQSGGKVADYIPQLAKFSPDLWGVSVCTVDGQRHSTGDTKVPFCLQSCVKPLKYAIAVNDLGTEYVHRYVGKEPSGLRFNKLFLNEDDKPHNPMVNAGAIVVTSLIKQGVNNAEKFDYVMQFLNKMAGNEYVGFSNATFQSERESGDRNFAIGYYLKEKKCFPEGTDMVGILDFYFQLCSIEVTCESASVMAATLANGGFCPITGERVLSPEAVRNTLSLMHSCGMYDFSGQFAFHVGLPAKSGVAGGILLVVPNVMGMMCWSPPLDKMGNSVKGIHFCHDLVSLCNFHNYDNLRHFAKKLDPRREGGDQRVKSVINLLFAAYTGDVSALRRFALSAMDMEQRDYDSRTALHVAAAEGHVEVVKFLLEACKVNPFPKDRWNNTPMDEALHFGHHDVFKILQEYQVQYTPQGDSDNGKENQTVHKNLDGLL

[7] = organism: Homo sapiens; test: Inhibition of biotinylated N-[6-[4-[5-[[2-(2-pyridyl)acetyl]amino]-1,3,4-thiadiazol-2-yl]butyl]pyridazin-3-yl]-2-[3-(trifluoromethoxy)phenyl]acetamide binding to human KGA K320A mutant by biomolecular interaction assay; conditions: dose 0-3 µM
[8] = organism: Homo sapiens; test: Binding affinity to alanine residue of human KGA K320A mutant assessed as covalent bond formation
[9] = system: A549; test: Inhibition of colony formation in human A549 cells assessed as reduction in number and size of colonies incubated for 14 days by crystal violet staining based assay; type: functional, cell-based; conditions: dose 1-5 µM, time 14.0 day
[10] = molecular target: T2, Glutaminase kidney isoform, mitochondrial (Homo sapiens) (UniProt O94925); test: Inhibition of biotinylated N-[6-[4-[5-[[2-(2-pyridyl)acetyl]amino]-1,3,4-thiadiazol-2-yl]butyl]pyridazin-3-yl]-2-[3-(trifluoromethoxy)phenyl]acetamide binding to wild type human KGA at >300 nM by biomolecular interaction assay
T2 sequence (whole entry): T1 sequence (O94925 whole entry)

[11] = Clearance in ICR mouse at […], iv measured for 24 hrs by HPLC analysis; type: ADME, organism-based; conditions: in vivo
[12] = Metabolic stability in mouse liver microsomes assessed as parent compound remaining measured for 2 hrs by HPLC analysis; type: ADME, Microsome; conditions: read-out: Stability
How it was run: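 Compound is incubated with mouse liver microsomes for 2 h. The parent level remaining is quantified by HPLC, with coumarin as the reference control.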

[13] = Half life in ICR mouse at […], iv measured for 24 hrs by HPLC analysis; type: ADME, organism-based; conditions: in vivo
[14] = molecular target: T2, Glutaminase kidney isoform, mitochondrial (Homo sapiens); test: Covalent inhibition of wild type human KGA using glutamine as substrate at 10 uM preincubated for 0.5 hrs followed by substrate addition and measured after 4 hrs by EZMTT reagent based assay; conditions: time 4.5 hrs
How it was run: (§1)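 Human KGA, either wild-type or the K320A mutant, is pre-incubated with or without compound at 10 μM before the enzyme activity assay.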

[15] = system: A549; test: Induction of ROS production in human A549 cells at 5 to 10 uM incubated for 12 hrs by dichlorodihydro-fluorescein diacetate probe based fluorescence microscopic analysis; type: functional, cell-based; conditions: dose 5-10 µM
[16] = molecular target: T1, Glutaminase kidney isoform, mitochondrial; test: Inhibition of human KGA using glutamine as substrate preincubated for 0.5 hrs followed by substrate addition and measured after 4 hrs by EZMTT reagent based assay
[17] = organism: Homo sapiens; test: Covalent inhibition of human KGA K320A mutant using glutamine as substrate at 10 uM preincubated for 0.5 hrs followed by substrate addition and measured after 4 hrs by EZMTT reagent based assay; conditions: time 4.5 hrs; how it was run: as §1
[18] = system: H22; test: Antiproliferative activity against mouse H22 cells assessed as inhibition of cell growth by measuring fold improvement in IC50 incubated for 5 days by EZMTT assay relative to control; type: functional; conditions: time 5 day
[19] = system: HCT-116; test: Antiproliferative activity against human HCT-116 cells assessed as inhibition of cell growth by measuring fold improvement in IC50 incubated for 5 days by EZMTT assay relative to control; type: functional; conditions: time 5 day

With `O=C(/C=C/c1cc(F)ccc1F)Nc1ccc(CCCCc2nnc(NC(=O)Cc3ccccn3)[se]2)nn1` the inhibition [1] was “inactive” and the Stability [2] was “Unstable”.
With `O=C(Cc1cccc(OC(F)(F)F)c1)Nc1ccc(CCCCc2nnc(NC(=O)Cc3ccccn3)s2)nn1` the inhibition [1] was “inactive”, the Activity ([3]; time 2-24 hrs) was 19.1% and the Activity ([4]; time 2-24 hrs) was 14.1%. The Activity ([5]; time 2-24 hrs) was 17%.
For `O=C(/C=C/c1ccc2c(c1)OCO2)Nc1ccc(CCCCc2nnc(NC(=O)Cc3ccccn3)[se]2)nn1`, the Kd [6] was no more than 0.001 nM, the inhibition [7] was “Dose-Dependent Effect” and the Activity [8] was “inactive”. For the same compound, the inhibition [1] was “inactive”, the inhibition [9] was “Dose-Dependent Effect” and the inhibition [10] was “Active”. For the same compound, the growth at 1 µM [3] was 14.3%, the clearance [11] was 327 mL/min/kg and the growth at 10 µM [4] was 6.3%. The remaining at 2 h [12] was 74%, the half-life [13] was 4.89 h and the inhibition [14] was 100%. The Activity [15] was “Active”, the IC50 [16] was 50 nM and the growth at 3 µM [5] was 6%. For the same compound, the Stability [2] was “Stable” and the inhibition [17] was “inactive”.
For `C=CC(=O)Nc1ccc(CCCCc2nnc(NC(=O)Cc3ccccn3)[se]2)nn1`, the inhibition [1] was “inactive” and the Stability [2] was “Unstable”.
For `C=CC(=O)Nc1ccc(CCCCc2nnc(NC(=O)Cc3cc4ccccc4n3C)s2)nn1`, the inhibition [1] was “inactive” and the Stability [2] was “Unstable”.
In the case of `O=C(/C=C/c1ccc2c(c1)OCO2)Nc1ccc(CCCCc2nnc(NC(=O)Cc3ccccn3)s2)nn1`, the “fold change (FC)” value [18] is reported as 30, the Kd [6] is reported as no more than 0.001 nM and the inhibition [7] is reported as “Dose-Dependent Effect”. The Activity [8] was “inactive”, the inhibition [1] was “inactive” and the inhibition [9] was “Dose-Dependent Effect”. For the same compound, the inhibition [10] was “Active”, the growth at 1 µM [3] was 11.9% and the clearance [11] was 582 mL/min/kg. The growth at 10 µM [4] was 6.1%, the remaining at 2 h [12] was 83% and the half-life [13] was 3.37 h. For the same compound, the inhibition [14] was 100%, the Activity [15] was “Active” and the IC50 [16] was 28 nM. For the same compound, the growth at 3 µM [5] was 7.6%, the Stability [2] was “Stable” and the inhibition [17] was “inactive”. The “fold change (FC)” value [19] was 3.
In the case of `O=c1ccc2ccccc2o1` [COUMARIN], the remaining at 2 h [12] is reported as 61%.
For `C=C(C(=O)Nc1ccc(CCCCc2nnc(NC(=O)Cc3ccccn3)[se]2)nn1)c1cccc(OC(F)(F)F)c1`, the inhibition [1] was “inactive” and the Stability [2] was “Unstable”.
With `C=CC(=O)Nc1ccc(CCCCc2nnc(NC(=O)Cc3ccccn3)s2)nn1` the inhibition [1] was “inactive” and the Stability [2] was “Unstable”.
